ChEMBL document CHEMBL2169847, “New tricks for an old natural product: discovery of highly potent evodiamine derivatives as novel antitumor agents by systemic structure-activity relationship analysis and biological evaluations” (J Med Chem, 2012)
Active and inactive are the calls of the source. No cut-off for these calls is given here.

How the values were obtained:
MDA-MB-435 = test: Cytotoxicity against human MDA-MB-435 cells incubated for 72 hrs by MTT assay; type: functional; details: MDA-MB-435, 72 h
Outline: (§1)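 MTT assay. Cells seeded at 5 × 10³/well and grown 24 h at 37 °C, 5% CO₂. Compounds added at several concentrations in triplicate wells, with 0.1% DMSO control, for 72 h. MTT then added for 4 h, formazan dissolved in DMSO, and absorbance read at 570 nm. GI₅₀ by Logit method; three experiments.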

HCT-116 [1] = test: Cytotoxicity against human HCT116 cells incubated for 72 hrs by MTT assay; type: functional; details: HCT-116, 72 h; outline: as §1
[2] = target: T1, DNA topoisomerase 1 (Homo sapiens) (UniProt P11387); test: Inhibition of Top1 assessed as suppression of supercoiled pBR322 DNA relaxation measuring appearance of short DNA fragments at 100 uM incubated for 15 mins by electrophoresis method
T1 sequence (whole entry): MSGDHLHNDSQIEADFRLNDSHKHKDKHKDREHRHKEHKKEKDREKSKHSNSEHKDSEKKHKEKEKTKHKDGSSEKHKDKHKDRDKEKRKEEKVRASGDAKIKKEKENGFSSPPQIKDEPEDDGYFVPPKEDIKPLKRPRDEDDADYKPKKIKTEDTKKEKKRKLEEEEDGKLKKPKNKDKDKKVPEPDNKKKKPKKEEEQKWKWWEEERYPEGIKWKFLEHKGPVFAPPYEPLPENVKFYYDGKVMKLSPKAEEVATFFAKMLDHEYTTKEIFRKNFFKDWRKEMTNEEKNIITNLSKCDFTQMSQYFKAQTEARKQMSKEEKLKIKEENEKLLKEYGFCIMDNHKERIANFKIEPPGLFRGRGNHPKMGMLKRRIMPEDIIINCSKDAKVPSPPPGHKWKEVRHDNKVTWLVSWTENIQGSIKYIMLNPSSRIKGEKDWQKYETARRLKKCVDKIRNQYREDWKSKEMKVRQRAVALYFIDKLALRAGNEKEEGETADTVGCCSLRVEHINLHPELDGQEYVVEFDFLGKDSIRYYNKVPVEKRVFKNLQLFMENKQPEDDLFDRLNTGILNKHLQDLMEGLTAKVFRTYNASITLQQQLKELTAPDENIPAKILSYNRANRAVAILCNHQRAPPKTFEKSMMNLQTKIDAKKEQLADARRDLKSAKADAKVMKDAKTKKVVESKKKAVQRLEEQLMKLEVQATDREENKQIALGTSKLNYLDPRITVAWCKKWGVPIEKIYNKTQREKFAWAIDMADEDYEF

A549 [3] = test: Cytotoxicity against human A549 cells incubated for 72 hrs by MTT assay; type: functional; details: A549, 72 h; outline: as §1
[4] = target: T1, DNA topoisomerase 1 (Homo sapiens); test: Inhibition of Top1 assessed as suppression of supercoiled pBR322 DNA relaxation measuring appearance of short DNA fragments at 500 uM incubated for 15 mins by electrophoresis method
CNE = test: Cytotoxicity against human CNE cells incubated for 72 hrs by MTT assay; type: functional; outline: as §1
ZR-75-30 = test: Cytotoxicity against human ZR75-30 cells incubated for 72 hrs by MTT assay; type: functional; details: ZR-75-30, 72 h; outline: as §1
[5] = Cytotoxicity against human KYSE-150 cells incubated for 72 hrs by MTT assay; type: functional; details: KYSE-150, 72 h; outline: as §1
[6] = Toxicity in mouse; type: organism-based; details: in vivo
Mus musculus [7] = test: Toxicity in BALB/C nude mouse xenografted with human HCT116 cells assessed as reduction in body weight at 2 mg/kg, ip administered as a single dose on 17th day and measured on 30 to 33 days post implantation; type: organism-based, HCT-116; design: dose 2 mg/kg, route intraperitoneal; details: in vivo
Outline: (§2)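 Cells implanted subcutaneously in right axilla of nude mice; dosing began at tumor volume about 100−300 mm³ (day 17). Randomized, six mice per treatment group and eight controls; ip injection. Tumor volume by caliper, TV = 1/2 × a × b², with body weight every 4 days. Mice sacrificed day 30−33 and tumors removed. Mean SEM, Student's t test versus control.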

PC-3 = test: Cytotoxicity against human PC3 cells incubated for 72 hrs by MTT assay; type: functional; details: PC-3, 72 h; outline: as §1
[8] = target: T1, DNA topoisomerase 1 (Homo sapiens); test: Inhibition of Top1 assessed as suppression of supercoiled pBR322 DNA relaxation measuring appearance of short DNA fragments at 50 uM incubated for 15 mins by electrophoresis method
PANC-1 = test: Cytotoxicity against human PANC1 cells incubated for 72 hrs by MTT assay; type: functional; details: PANC-1, 72 h; outline: as §1
HCT-116 [9] = test: Antitumor activity against human HCT116 cells xenografted in BALB/C nude mouse assessed as tumor growth inhibition at 2 mg/kg, ip administered as a single dose on 17th day and measured on 30 to 33 days post implantation; type: functional, organism-based; design: dose 2 mg/kg; outline: as §2
HepG2 = test: Cytotoxicity against human HepG2 cells incubated for 72 hrs by MTT assay; type: functional; details: HepG2, 72 h; outline: as §1
U2OS = test: Cytotoxicity against human U2OS cells incubated for 72 hrs by MTT assay; type: functional; outline: as §1
HL-60 = test: Cytotoxicity against human HL60 cells incubated for 72 hrs by MTT assay; type: functional; details: HL-60, 72 h; outline: as §1
[10] = target: DNA topoisomerase 2-alpha (Homo sapiens) (UniProt P11388); test: Inhibition of human Top2alpha assessed as suppression of supercoiled pBR322 DNA relaxation at 50 uM incubated for 30 mins by electrophoresis method
Chain of DNA topoisomerase 2-alpha (Homo sapiens) (P11388 whole entry): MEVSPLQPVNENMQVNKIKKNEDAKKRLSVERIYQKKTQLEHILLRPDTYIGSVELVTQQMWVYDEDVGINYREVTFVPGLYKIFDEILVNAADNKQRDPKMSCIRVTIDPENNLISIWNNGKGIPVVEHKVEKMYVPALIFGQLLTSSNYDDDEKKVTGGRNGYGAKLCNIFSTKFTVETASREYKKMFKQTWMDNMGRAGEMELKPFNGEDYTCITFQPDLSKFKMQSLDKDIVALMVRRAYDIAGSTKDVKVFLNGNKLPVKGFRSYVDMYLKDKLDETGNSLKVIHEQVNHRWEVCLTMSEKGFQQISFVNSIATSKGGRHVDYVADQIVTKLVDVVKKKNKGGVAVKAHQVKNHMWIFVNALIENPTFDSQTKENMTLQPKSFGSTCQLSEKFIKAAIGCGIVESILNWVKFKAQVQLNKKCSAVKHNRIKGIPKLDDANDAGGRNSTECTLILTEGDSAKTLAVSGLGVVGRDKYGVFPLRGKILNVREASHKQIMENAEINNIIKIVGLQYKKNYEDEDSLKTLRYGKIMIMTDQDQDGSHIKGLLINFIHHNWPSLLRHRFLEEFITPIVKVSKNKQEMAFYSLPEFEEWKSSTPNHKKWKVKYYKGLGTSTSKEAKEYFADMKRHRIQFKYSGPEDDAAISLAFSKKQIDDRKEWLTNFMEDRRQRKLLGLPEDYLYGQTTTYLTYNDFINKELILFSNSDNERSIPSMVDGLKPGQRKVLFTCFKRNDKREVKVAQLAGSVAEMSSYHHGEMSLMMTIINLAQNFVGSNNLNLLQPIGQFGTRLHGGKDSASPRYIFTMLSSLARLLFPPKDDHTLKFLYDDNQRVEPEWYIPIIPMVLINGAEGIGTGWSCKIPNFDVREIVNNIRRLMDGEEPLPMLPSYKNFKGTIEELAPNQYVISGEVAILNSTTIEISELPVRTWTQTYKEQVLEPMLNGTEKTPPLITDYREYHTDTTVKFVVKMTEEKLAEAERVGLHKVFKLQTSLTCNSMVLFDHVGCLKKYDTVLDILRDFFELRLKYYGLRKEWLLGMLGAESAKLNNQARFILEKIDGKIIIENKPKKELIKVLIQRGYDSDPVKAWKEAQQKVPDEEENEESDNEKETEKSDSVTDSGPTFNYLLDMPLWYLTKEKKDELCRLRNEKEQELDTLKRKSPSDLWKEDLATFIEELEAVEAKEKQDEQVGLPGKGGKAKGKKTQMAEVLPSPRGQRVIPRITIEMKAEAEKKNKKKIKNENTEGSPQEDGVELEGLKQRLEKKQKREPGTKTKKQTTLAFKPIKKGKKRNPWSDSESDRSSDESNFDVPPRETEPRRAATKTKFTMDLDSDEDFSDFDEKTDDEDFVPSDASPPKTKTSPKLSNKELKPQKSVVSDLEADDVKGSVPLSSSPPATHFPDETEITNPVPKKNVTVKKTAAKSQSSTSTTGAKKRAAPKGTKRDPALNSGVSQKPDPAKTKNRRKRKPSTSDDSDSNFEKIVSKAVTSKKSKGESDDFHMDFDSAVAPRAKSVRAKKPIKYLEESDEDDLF

SAOS-2 = test: Cytotoxicity against human Saos2 cells incubated for 72 hrs by MTT assay; type: functional; details: SAOS-2, 72 h; outline: as §1
A549 [11] = test: Antitumor activity against human A549 cells xenografted in BALB/C nude mouse assessed as tumor growth inhibition at 2 mg/kg, ip administered as a single dose on 17th day post implantation and measured on 30 to 33 days post implantation; type: functional, organism-based; design: dose 2 mg/kg; outline: as §2
Mus musculus [12] = test: Toxicity in BALB/C nude mouse xenografted with human A549 cells assessed as reduction in body weight at 2 mg/kg, ip administered as a single dose on 17th day and measured on 30 to 33 days post implantation; type: organism-based; design: dose 2 mg/kg, route intraperitoneal; details: in vivo; outline: as §2

inhibition [2]	inhibition [10]	SMILES	GI50 (MDA-MB-435) [nM]	GI50 (HCT-116 [1]) [nM]	GI50 (A549 [3]) [nM]	also measured
inactive		CN1c2ccccc2C(=O)N2CCc3c([nH]c4ccccc34)[C@@H]21 [EVODIAMINE]	20200	100000	100000	inhibition [4]: Active
		CN1c2ccc(F)cc2C(=O)N2CCc3c([nH]c4ccc(O)cc34)[C@H]21		3.6	3.7	GI50 (CNE): 8110 nM; GI50 (ZR-75-30): 3 nM; GI50 [5]: 3 nM
		CN1c2ccccc2C(=O)N2CCc3c([nH]c4ccccc34)[C@H]21 [EVODIAMINE]				LD50 [6]: 77.8 mg/kg
Active	inactive	CN1c2ccccc2C(=O)N2CCc3c([nH]c4c(Cl)cccc34)C21 (stereo not given)	< 3	< 3	2550	Activity (Mus musculus [7]): Toxic; GI50 (PC-3): > 296000 nM; inhibition [8]: Active; GI50 (PANC-1): 120 nM; TGI (HCT-116 [9]): Active; GI50 (HepG2): 2310 nM; GI50 (U2OS): > 296000 nM; GI50 (HL-60): < 3 nM; GI50 (SAOS-2): > 296000 nM
		CN1c2ccc(F)cc2C(=O)N2CCc3c([nH]c4ccc(O)cc34)[C@@H]21		11	4.6	GI50 (CNE): 5880 nM; GI50 (ZR-75-30): 1750 nM; GI50 [5]: 1230 nM
Active	inactive	CN1c2ccc(Cl)cc2C(=O)N2CCc3c([nH]c4ccccc34)C21 (stereo not given)	< 3	< 3	< 3	TGI (A549 [11]): inactive; Activity (Mus musculus [12]): Non-toxic
Active	Active	CN1c2ccc(Cl)cc2C(=O)N2CCc3c([nH]c4ccc(O)cc34)C21 (stereo not given)	5	5	120	Activity (Mus musculus [7]): Toxic; inhibition [8]: Active; TGI (HCT-116 [9]): Active
